The record followed here is ChEMBL document CHEMBL3734718, “Development of new highly potent imidazo[1,2-b]pyridazines targeting Toxoplasma gondii calcium-dependent protein kinase 1” (Eur J Med Chem, 2015).

Molecules are shown by their SMILES. pEC50, pIC50: −log10 of the molar value.

Data set [1] is described as follows: Inhibition of wild type recombinant Toxoplasma gondii CDPK1 using syntide-2 substrate after 30 mins by Kinase-Glo luminescent assay.
The target in data set [2] is Cyclin-dependent kinase 5/CDK5 activator 1 (Homo sapiens, UniProt Q00535). Kind of data set: Inhibition of human recombinant CDK5/P25 expressed in Escherichia coli using histone H1 substrate after 30 mins by scintillation and luminescence counting method in presence of [gamma-33P]ATP.
Sequence of Cyclin-dependent kinase 5/CDK5 activator 1 (Q00535 whole entry): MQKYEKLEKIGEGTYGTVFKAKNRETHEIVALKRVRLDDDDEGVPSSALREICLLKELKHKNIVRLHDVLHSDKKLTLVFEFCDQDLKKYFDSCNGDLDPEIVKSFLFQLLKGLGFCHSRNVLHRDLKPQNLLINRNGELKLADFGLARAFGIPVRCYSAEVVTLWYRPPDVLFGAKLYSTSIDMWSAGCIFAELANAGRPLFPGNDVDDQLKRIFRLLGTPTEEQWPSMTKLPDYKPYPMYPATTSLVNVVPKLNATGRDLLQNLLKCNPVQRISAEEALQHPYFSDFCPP
Sequence of Cyclin-dependent kinase 5/CDK5 activator 1 (Q15078 whole entry, further chain): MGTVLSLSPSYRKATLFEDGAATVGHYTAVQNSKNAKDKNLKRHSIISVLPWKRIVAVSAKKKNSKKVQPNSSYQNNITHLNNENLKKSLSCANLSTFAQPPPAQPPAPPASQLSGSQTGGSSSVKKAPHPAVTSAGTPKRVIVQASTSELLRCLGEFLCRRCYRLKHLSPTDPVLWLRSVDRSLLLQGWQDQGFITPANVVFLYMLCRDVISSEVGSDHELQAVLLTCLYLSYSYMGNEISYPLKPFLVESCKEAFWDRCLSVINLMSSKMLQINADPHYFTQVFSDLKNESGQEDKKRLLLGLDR
For data set [3], the target named is Receptor-interacting serine/threonine-protein kinase 3 (Homo sapiens, UniProt Q9Y572). The data set can be described thus: Inhibition of full length human GST-tagged RIPK3 expressed in Spodoptera frugiperda Sf9 cells after 30 mins by scintillation and luminescence counting method in the presence of [gamma-33P]ATP.
Sequence of Receptor-interacting serine/threonine-protein kinase 3 (Q9Y572 whole entry): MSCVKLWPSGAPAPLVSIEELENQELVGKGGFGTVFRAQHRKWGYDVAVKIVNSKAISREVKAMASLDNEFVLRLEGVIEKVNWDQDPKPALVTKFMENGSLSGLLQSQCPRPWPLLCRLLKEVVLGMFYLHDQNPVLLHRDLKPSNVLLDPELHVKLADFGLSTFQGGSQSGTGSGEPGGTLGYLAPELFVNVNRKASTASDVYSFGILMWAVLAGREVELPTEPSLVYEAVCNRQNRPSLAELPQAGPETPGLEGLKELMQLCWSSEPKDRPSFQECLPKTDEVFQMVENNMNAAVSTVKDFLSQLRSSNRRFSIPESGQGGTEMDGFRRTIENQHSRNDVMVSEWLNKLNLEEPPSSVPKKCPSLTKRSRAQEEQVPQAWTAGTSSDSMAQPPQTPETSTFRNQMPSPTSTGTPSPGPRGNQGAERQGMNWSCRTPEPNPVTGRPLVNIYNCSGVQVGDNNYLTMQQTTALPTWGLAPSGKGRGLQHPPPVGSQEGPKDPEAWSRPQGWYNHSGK
Data set [4] is described as follows: Inhibition of porcine brain CK1-delta/epsilon using CKS peptide substrate after 30 mins by scintillation and luminescence counting method in presence of [gamma-33P]ATP. Set-up: species or system Sus scrofa.
Data set [5] has as its target Glycogen synthase kinase-3 (Sus scrofa, UniProt B2LUN4+I6LNT8). The data set can be described thus: Inhibition of porcine brain GSK-3 alpha/beta using GS-1 substrate after 30 mins by scintillation and luminescence counting method in the presence of [gamma-33P]ATP.
Data set [6] addresses T1, Serine/threonine-protein kinase haspin (Homo sapiens, UniProt Q8TF76).
T1 sequence (Q8TF76 whole entry): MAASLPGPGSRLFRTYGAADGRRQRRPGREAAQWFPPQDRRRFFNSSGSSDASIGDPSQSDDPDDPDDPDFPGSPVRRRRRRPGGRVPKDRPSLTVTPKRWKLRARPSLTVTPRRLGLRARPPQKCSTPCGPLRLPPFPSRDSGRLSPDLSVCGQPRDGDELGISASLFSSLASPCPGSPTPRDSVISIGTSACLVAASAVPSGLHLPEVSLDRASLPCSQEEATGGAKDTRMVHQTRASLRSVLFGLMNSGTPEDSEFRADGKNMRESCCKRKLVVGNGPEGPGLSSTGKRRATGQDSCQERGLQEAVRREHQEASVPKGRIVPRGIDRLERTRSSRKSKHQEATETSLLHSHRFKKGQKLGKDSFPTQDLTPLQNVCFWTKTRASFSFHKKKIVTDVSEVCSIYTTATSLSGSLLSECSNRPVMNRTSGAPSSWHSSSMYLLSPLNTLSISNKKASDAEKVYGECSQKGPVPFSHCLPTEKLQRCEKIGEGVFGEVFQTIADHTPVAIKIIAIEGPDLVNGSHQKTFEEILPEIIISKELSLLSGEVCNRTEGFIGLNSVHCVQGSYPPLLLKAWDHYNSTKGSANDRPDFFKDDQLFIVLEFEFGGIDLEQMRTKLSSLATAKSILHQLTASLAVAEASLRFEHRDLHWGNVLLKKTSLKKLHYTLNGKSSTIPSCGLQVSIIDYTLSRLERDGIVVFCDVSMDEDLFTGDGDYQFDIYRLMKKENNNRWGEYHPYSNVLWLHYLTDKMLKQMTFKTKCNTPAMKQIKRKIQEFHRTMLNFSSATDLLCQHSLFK
The data set can be described thus: Inhibition of human recombinant haspin kinase domain expressed in Escherichia coli BL21-KRX using histone H3 (1 to 21) peptide substrate after 30 mins by scintillation and luminescence counting method in the presence of [gamma-33P]ATP.

Data set [7] relates to Toxoplasma gondii. Kind of data set: Antiparasitic activity against Toxoplasma gondii RH tachyzoite expressing beta-galactosidase assessed as inhibition of tachyzoite invasion into human foreskin fibroblast host cells after 96 hrs by colorimetric microtitre assay. Type of data set: functional, organism-based. Put shortly: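 Invasion of HFF host cells by a recombinant T. gondii strain carrying bacterial β-galactosidase was judged indirectly from parasite growth inhibition in a colorimetric microtiter format.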

The nature of data set [8]: Cytotoxicity against HFF assessed as cell proliferation after 96 hrs by alamar blue reduction assay. In kind it is cell-based. The following applies: human, HFF cells. The gist of the method:
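Non-specific toxicity to HFF host cells was measured by Alamar Blue reduction as a quantitative read-out of cell proliferation, with the CC50 derived.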

Data set [9] in a line: Selectivity ratio of IC50 for human recombinant haspin kinase domain expressed in Escherichia coli BL21-KRX to IC50 for wild type recombinant Toxoplasma gondii CDPK1. In kind it is cell-free.
A short description of data set [10]: Selectivity ratio of IC50 for porcine brain GSK-3 alpha/beta to IC50 for wild type recombinant Toxoplasma gondii CDPK1.
Data set [11] can be described thus: Selectivity ratio of IC50 for human recombinant CDK5/P25 expressed in Escherichia coli to IC50 for wild type recombinant Toxoplasma gondii CDPK1. In kind it is cell-free.
Data set [12] in a line: Selectivity ratio of IC50 for porcine brain CK1-delta/epsilon to IC50 for wild type recombinant Toxoplasma gondii CDPK1.
A short description of data set [13]: Selectivity ratio of IC50 for full length human GST-tagged RIPK3 expressed in Spodoptera frugiperda Sf9 cells to IC50 for wild type recombinant Toxoplasma gondii CDPK1.
The nature of data set [14]: Lipophilicity, log P of the compound. Type of data set: physicochemical. The following applies: octanol/water.

In general, pIC50 refers to −log10 of the IC50, conventionally taken in molar units. As usually defined, the IC50 is the point on the concentration scale where inhibition reaches its midpoint. What is called pEC50 is the negative decadic logarithm of the EC50, by convention in mol/L. For orientation: CC50 means the concentration that lowers cell viability or growth by half. In the case of `CN1CCN(c2ccc3nc(-c4cccc5ccccc45)c(-c4ccncc4)n3n2)CC1`, the pIC50 is 8.10 in data set [1]; below 5.00 in data set [2]; 6.06 in data set [3]; 6.29 in [4]; below 5.00 in [6]. In addition, the IC50 in data set [5] is above 10000 nM. In data set [7], the pEC50 was 7.15. The CC50 at 96 h in data set [8] amounted to 21300 nM. The Ratio IC50 in data set [9] is above 1000; in data set [10] it was above 1000; in [11], above 1000; in data set [12], 25; in data set [13] it was above 100.
As to `CN1CCN(c2ccc3nc(-c4cccc5c4OCO5)c(-c4ccncc4)n3n2)CC1`, the pIC50 in data set [1] is 7.85; in [2], below 5.00; in data set [3] it was 5.60; in data set [4] it was 6.43; in data set [6], below 5.00. The IC50 in data set [5] worked out at 5400 nM. Besides, in [7], the pEC50 is 7.00. For the same molecule, the CC50 at 96 h in [8] amounted to 42500 nM. The Ratio IC50 in [9] is above 380; in data set [10], above 380; in data set [11], above 380; in [12], 25; in [13], above 100.
A word on the logP: it is the decadic logarithm of the partition coefficient of the neutral form, usually between octanol and water. Low readings indicate a more hydrophilic compound, high ones a more lipophilic compound. Consider `CN1CCN(c2ccc3nc(-c4cccc(-c5ccsc5)c4)c(-c4ccncc4)n3n2)CC1`, for which the pIC50 in data set [1] is 6.30; in [2], below 5.00; in [3], 6.52; in data set [4], at most 5.00; in data set [6] it was below 5.00. Moreover, the IC50 in data set [5] is 7600 nM. For the same molecule, the pEC50 in data set [7] was 6.21. In [8], the CC50 at 96 h amounted to 6300 nM. The molecule also showed a logP in data set [14] of 5.
